Measurements: ChEMBL document CHEMBL4270612, “Discovery of dual GyrB/ParE inhibitors active against Gram-negative bacteria” (Eur J Med Chem, 2018)
In brackets after ≈: the same amount, converted by molar mass.

Columns and labels:
[1] = target: DNA gyrase subunit B (Escherichia coli, UniProt P0AES6); assay: Inhibition of Escherichia coli GyrB (1 to 220 residues) expressed in Escherichia coli BL21(DE3)
[2] = target: DNA topoisomerase 4 subunit B (Escherichia coli K-12, UniProt P20083); assay: Inhibition of Escherichia coli ParE
[3] = system: Pseudomonas aeruginosa; assay: Antibacterial activity against Pseudomonas aeruginosa PAO1 after 24 hrs by broth microdilution method; assay type: functional; conditions: PAO1, 24 h
How it was run: (§1)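 Broth microdilution per CLSI. Bacterial suspension adjusted to 1×10^6 CFU/mL in cation-adjusted Mueller–Hinton broth and mixed 1:1 with 2-fold serial compound dilutions. Final DMSO 2.5% v/v. Plates incubated at 35 °C with shaking at 140 rpm for 24 h.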

[4] = system: Pseudomonas aeruginosa; assay: Antibacterial activity against Pseudomonas aeruginosa harboring MexABCDXY deletion mutant after 24 hrs by broth microdilution method; assay type: functional
How it was run: (§2)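 Broth microdilution per CLSI. Bacterial suspensions adjusted to 1×10^6 CFU/mL in cation-adjusted Mueller–Hinton broth, mixed 1:1 with 2-fold serial compound dilutions (final DMSO 2.5% v/v). Incubation 35 °C, 140 rpm, 24 h.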

[5] = system: Escherichia coli; assay: Antibacterial activity against Escherichia coli after 24 hrs by broth microdilution method; assay type: functional; how it was run: as §1
[6] = system: Escherichia coli; assay: Antibacterial activity against tolC deficient Escherichia coli after 24 hrs by broth microdilution method; assay type: functional
How it was run: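 Broth microdilution per CLSI guidelines. Inoculum adjusted to 1×10^6 CFU/mL in cation-adjusted Mueller–Hinton broth, added 1:1 to 2-fold serial compound dilutions; final DMSO 2.5% v/v. Plates incubated 35 °C, 140 rpm, 24 h.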

[7] = Dissociation constant, acidic pKa of compound by pH metric method; assay type: physicochemical
How it was run: (§3)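 Potentiometric (pH-metric) titration on an automated titrator, Gold Standard pH metric assay, run in triplicate.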

[8] = Dissociation constant, basic pKa of compound by pH metric method; assay type: physicochemical; how it was run: as §3
[9] = Dissociation constant, pKa of compound by pH metric method; assay type: physicochemical; how it was run: as §3
[10] = Growth inhibition of human A549 cells; assay type: cell-based
[11] = system: Acinetobacter baumannii; assay: Antibacterial activity against Acinetobacter baumannii ARC3495 after 24 hrs by broth microdilution method; assay type: functional; conditions: ARC3495, 24 h; how it was run: as §1
[12] = system: Klebsiella pneumoniae; assay: Antibacterial activity against Klebsiella pneumoniae ARC1865 after 24 hrs by broth microdilution method; assay type: functional; conditions: ARC1865, 24 h; how it was run: as §1
[13] = system: Haemophilus influenzae; assay: Antibacterial activity against Haemophilus influenzae ATCC 49247 after 24 hrs by broth microdilution method; assay type: functional; conditions: ATCC 49247, 24 h; how it was run: as §1
[14] = system: Enterobacter cloacae; assay: Antibacterial activity against Enterobacter cloacae ARC3528 after 24 hrs by broth microdilution method; assay type: functional; conditions: ARC3528, 24 h; how it was run: as §1
[15] = system: Staphylococcus aureus; assay: Antibacterial activity against methicillin-resistant Staphylococcus aureus FQ-R after 24 hrs by broth microdilution method; assay type: functional; how it was run: as §2
[16] = system: Staphylococcus aureus; assay: Antibacterial activity against methicillin-resistant Staphylococcus aureus USA100 after 24 hrs by broth microdilution method; assay type: functional; conditions: USA100, 24 h; how it was run: as §2
[17] = system: Streptococcus pyogenes; assay: Antibacterial activity against Streptococcus pyogenes ARC838 after 24 hrs by broth microdilution method; assay type: functional; conditions: ARC838, 24 h
How it was run: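 Broth microdilution per CLSI. Bacterial suspension adjusted to 1×10^6 CFU/mL in cation-adjusted Mueller–Hinton broth and mixed 1:1 with 2-fold serial compound dilutions. Plates incubated at 35 °C with shaking at 140 rpm for 24 h.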

[18] = system: Candida albicans; assay: Antifungal activity against Candida albicans ATCC 90028 after 24 hrs by broth microdilution method; assay type: functional; conditions: ATCC 90028, 24 h
[19] = system: Staphylococcus aureus; assay: Antibacterial activity against Staphylococcus aureus ATCC 29213 after 24 hrs by broth microdilution method; assay type: functional; conditions: ATCC 29213, 24 h; how it was run: as §1
[20] = system: Staphylococcus aureus; assay: Antibacterial activity against Staphylococcus aureus ATCC 29213 after 24 hrs in presence of 2% human albumin by broth microdilution method; assay type: functional; conditions: ATCC 29213, 24 h
[21] = system: Streptococcus pneumoniae; assay: Antibacterial activity against Streptococcus pneumoniae ATCC 49619 after 24 hrs by broth microdilution method; assay type: functional; conditions: ATCC 49619, 24 h; how it was run: as §1
[22] = system: Enterococcus faecalis; assay: Antibacterial activity against Enterococcus faecalis ATCC 29212 after 24 hrs by broth microdilution method; assay type: functional; conditions: ATCC 29212, 24 h; how it was run: as §1

Sequence of DNA topoisomerase 4 subunit B (P20083 whole entry): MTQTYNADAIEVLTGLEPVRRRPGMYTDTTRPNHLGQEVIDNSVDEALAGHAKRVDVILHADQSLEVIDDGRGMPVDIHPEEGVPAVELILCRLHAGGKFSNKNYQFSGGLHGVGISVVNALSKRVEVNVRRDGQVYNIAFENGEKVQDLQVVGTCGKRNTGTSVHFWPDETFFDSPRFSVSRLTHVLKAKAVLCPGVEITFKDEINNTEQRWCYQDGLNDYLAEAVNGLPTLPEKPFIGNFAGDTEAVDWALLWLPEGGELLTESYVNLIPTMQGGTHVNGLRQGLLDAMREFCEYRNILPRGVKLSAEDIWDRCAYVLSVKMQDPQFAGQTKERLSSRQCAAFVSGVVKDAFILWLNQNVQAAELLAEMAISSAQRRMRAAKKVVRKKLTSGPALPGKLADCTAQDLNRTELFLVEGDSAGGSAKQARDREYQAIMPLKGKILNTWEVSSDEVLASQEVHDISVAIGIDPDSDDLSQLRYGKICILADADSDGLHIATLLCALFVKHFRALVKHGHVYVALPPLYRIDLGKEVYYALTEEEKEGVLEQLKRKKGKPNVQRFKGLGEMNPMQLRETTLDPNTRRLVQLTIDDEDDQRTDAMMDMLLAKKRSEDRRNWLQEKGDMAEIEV

CCNC(=O)Nc1cc(-c2nc(C(F)(F)F)cs2)c(-c2cc(-c3n[nH]c(=O)o3)cnc2N2CCC(N)CC2)cn1 showed an IC50 [1] of 2 nM, an IC50 [2] of 23 nM and an MIC [3] greater than 50 µg/mL. The MIC [4] was 1.15 µg/mL (≈ 2 µM), the MIC [5] was greater than 50 µg/mL and the MIC [6] was 9.2 µg/mL (≈ 16 µM). It also gave a pKa [7] of 6.8 and a pKa [8] of 9.5.
CCNC(=O)Nc1cc(-c2nc(C(F)(F)F)cs2)c(-c2cc3ncccc3nc2N2CCN(C)CC2)cn1 showed an IC50 [1] of 3 nM, an IC50 [2] of 400 nM and an MIC [3] greater than 100 µg/mL. For the same compound, the MIC [4] was 1.08 µg/mL (≈ 1.99 µM), the MIC [5] was 16.8 µg/mL (≈ 31 µM) and the MIC [6] was 1.08 µg/mL (≈ 1.99 µM). It also gave a pKa [9] of 7.4 and a GI50 [10] greater than 50000 nM.
For CC(=O)NC[C@H]1CN(c2ccc(N3CCOCC3)c(F)c2)C(=O)O1 [LINEZOLID], the MIC [11] was greater than 64 µg/mL, the MIC [12] was greater than 64 µg/mL and the MIC [13] was 4 µg/mL (≈ 11.9 µM). It also gave an MIC [14] greater than 64 µg/mL, an MIC [15] of 0.5 µg/mL (≈ 1.48 µM) and an MIC [16] of 1 µg/mL (≈ 2.96 µM). It also gave an MIC [17] of 0.5 µg/mL (≈ 1.48 µM) and an MIC [18] greater than 64 µg/mL.
In the case of CCNC(=O)Nc1cc(-c2nc(C(F)(F)F)cs2)c(-c2cc3ncccc3nc2N2CCC(N)CC2)cn1, the IC50 [1] is reported as 6 nM, the IC50 [2] is reported as 49 nM and the MIC [3] is reported as 67.8 µg/mL (≈ 125 µM). It also gave an MIC [4] of 0.54 µg/mL (≈ 0.995 µM), an MIC [5] of 16.8 µg/mL (≈ 31 µM) and an MIC [6] of 0.54 µg/mL (≈ 0.995 µM). For the same compound, the pKa [9] was 9.3 and the GI50 [10] was greater than 50000 nM.
In the case of CCNC(=O)Nc1cc(-c2nc(C(F)(F)F)cs2)c(-c2cc3ncccc3nc2N2CC3CCC2CN3)cn1 (configuration not stated), the IC50 [1] is reported as 8 nM, the IC50 [2] is reported as 21 nM and the MIC [3] is reported as greater than 60 µg/mL. For the same compound, the MIC [4] was 0.55 µg/mL (≈ 0.992 µM), the MIC [5] was 8.87 µg/mL (≈ 16 µM) and the MIC [6] was 1.1 µg/mL (≈ 1.98 µM). The pKa [9] was 9.2.
In the case of CCNC(=O)Nc1cc(-c2nc(C(F)(F)F)cs2)c(-c2cc3ncccc3nc2N2C3CC2CN(C)C3)cn1, the IC50 [1] is reported as 5 nM, the IC50 [2] is reported as 200 nM and the MIC [3] is reported as greater than 60 µg/mL. The MIC [4] was 1.1 µg/mL (≈ 1.98 µM), the MIC [5] was 17.2 µg/mL (≈ 31 µM) and the MIC [6] was 2.21 µg/mL (≈ 3.98 µM). The pKa [9] was 7.6 and the GI50 [10] was greater than 50000 nM.
CCNC(=O)Nc1cc(-c2nc(C(F)(F)F)cs2)c(-c2cnc3cccnc3c2)cn1 gave an IC50 [1] of 4 nM, an IC50 [2] of 2010 nM and an MIC [3] greater than 25 µg/mL. For the same compound, the MIC [4] was greater than 25 µg/mL, the MIC [5] was greater than 25 µg/mL and the MIC [6] was 0.44 µg/mL (≈ 0.99 µM).
For CCNC(=O)Nc1cc(-c2nc(C(F)(F)F)cs2)c(-c2cc3ncccc3nc2N2[C@@H]3CC[C@H]2C[C@@H](N)C3)cn1, the IC50 [1] was 3 nM, the IC50 [2] was 24 nM and the MIC [3] was 35.5 µg/mL (≈ 62.5 µM). For the same compound, the MIC [4] was 0.56 µg/mL (≈ 0.985 µM), the MIC [5] was 4.54 µg/mL (≈ 7.98 µM) and the MIC [6] was 0.56 µg/mL (≈ 0.985 µM). For the same compound, the pKa [9] was 9.2 and the GI50 [10] was greater than 40000 nM.
Compound CC(C)(O/N=C(\C(=O)N[C@@H]1C(=O)N2C(C(=O)[O-])=C(C[n+]3ccccc3)CS[C@H]12)c1csc(N)n1)C(=O)O [CEFTAZIDIME] has an MIC [11] greater than 32 µg/mL, an MIC [12] of 0.25 µg/mL (≈ 0.457 µM) and an MIC [13] of 0.25 µg/mL (≈ 0.457 µM). The MIC [14] was greater than 32 µg/mL, the MIC [19] was 16 µg/mL (≈ 29.3 µM) and the MIC [20] was 16 µg/mL. The MIC [15] was greater than 32 µg/mL, the MIC [16] was greater than 32 µg/mL and the MIC [21] was 0.5 µg/mL (≈ 0.915 µM). For the same compound, the MIC [22] was greater than 32 µg/mL and the MIC [18] was greater than 32 µg/mL.
